Assay results reported in ChEMBL document CHEMBL1287802, “Convergent synthesis of fluorescence-labeled probes of Annonaceous acetogenins and visualization of their cell distribution” (Bioorg Med Chem, 2010).
Activity calls are given as the source filed them. The rule behind the calls is not given here.

Experiments:
[1] = molecular target: ABC-type oligopeptide transporter ABCB9 (Homo sapiens) (UniProt Q9NP78); assay: Effect on human GFP-tagged TAPL-mediated cellular uptake expressed in CHO-K1 cells assessed as localization to endoplasmic reticulum at 10 uM after 5 hrs using ER-Tracker red staining by confocal laser scanning microscopic analysis; format: cell-based
ABC-type oligopeptide transporter ABCB9 (Homo sapiens), sequence (Q9NP78 whole entry): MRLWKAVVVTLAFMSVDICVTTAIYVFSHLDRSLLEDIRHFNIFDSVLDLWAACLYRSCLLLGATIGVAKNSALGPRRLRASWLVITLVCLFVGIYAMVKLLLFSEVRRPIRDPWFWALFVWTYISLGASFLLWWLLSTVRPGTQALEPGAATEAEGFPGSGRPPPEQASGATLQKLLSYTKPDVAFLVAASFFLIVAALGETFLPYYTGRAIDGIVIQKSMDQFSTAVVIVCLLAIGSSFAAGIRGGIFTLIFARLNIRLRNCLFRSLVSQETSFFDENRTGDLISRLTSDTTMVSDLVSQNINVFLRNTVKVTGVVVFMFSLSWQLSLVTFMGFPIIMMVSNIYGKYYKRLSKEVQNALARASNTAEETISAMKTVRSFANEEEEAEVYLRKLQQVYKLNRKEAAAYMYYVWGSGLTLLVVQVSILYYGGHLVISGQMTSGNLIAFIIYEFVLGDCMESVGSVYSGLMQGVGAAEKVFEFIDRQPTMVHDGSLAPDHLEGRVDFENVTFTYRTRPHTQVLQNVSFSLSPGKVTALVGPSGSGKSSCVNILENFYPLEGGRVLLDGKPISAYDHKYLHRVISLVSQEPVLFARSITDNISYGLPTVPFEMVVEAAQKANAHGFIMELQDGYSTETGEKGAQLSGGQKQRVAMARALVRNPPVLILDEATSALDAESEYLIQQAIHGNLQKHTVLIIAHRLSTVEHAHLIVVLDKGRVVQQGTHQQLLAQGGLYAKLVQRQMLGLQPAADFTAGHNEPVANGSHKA
Method in brief: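 CHO-K1 cells were cultured two days at 37 °C in Ham's F12 with 7% fetal calf serum. They were loaded with 10 µM dansyl probe in medium for 5 h, washed five times, then stained with ER-Tracker Red. Live confocal imaging used 405 nm excitation for dansyl and 559 nm for the tracker, with overlap of signals assessed. Samples were run in duplicate.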

OVCAR-5 = assay: Growth inhibition of human OVCAR5 cells after 48 hrs by sulforhodamine B assay; format: functional; settings: OVCAR-5, 48 h
Method in brief: (§1)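 Tested in the JFCR39 panel of 39 human cancer cell lines. Cells were exposed to compound for 48 h, and growth was measured as the change in total cellular protein by sulforhodamine B colorimetry. GI50 (molar concentration for 50% growth inhibition) was calculated by a previously reported method. Fingerprints were plotted as log differences of each line's GI50 from the panel mean.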

SF-539 = assay: Growth inhibition of human SF539 cells after 48 hrs by sulforhodamine B assay; format: functional; settings: SF-539, 48 h; method in brief: as §1
DMS-273 = assay: Growth inhibition of human DMS273 cells after 48 hrs by sulforhodamine B assay; format: functional; settings: DMS-273, 48 h; method in brief: as §1
[2] = Growth inhibition of human MDA-MB-23 cells after 48 hrs by sulforhodamine B assay; format: functional; settings: MDA-MB-23, 48 h, read-out: pGI50 (converted); method in brief: as §1
HCT-116 = assay: Growth inhibition of human HCT116 cells after 48 hrs by sulforhodamine B assay; format: functional; settings: HCT-116, 48 h; method in brief: as §1
[3] = Cytotoxicity against CHOK1 cells at 10 uM after 24 hrs; format: cell-based, Cricetulus griseus; settings: chinese hamster, cho-k1, 24 h
Method in brief: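 CHO-K1 cells were grown two days at 37 °C in Ham's F12 with 7% fetal calf serum in glass-bottomed dishes. They were exposed to 10 µM probe for 5 h, washed, and imaged. Dishes were then incubated a further 24 h. Toxicity was judged by microscopic inspection for desquamated or suspended cells.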

OVCAR-3 = assay: Growth inhibition of human OVCAR-3 cells after 48 hrs by sulforhodamine B assay; format: functional; settings: OVCAR-3, 48 h; method in brief: as §1
MKN-45 = assay: Growth inhibition of human MKN45 cells after 48 hrs by sulforhodamine B assay; format: functional; settings: MKN-45, 48 h; method in brief: as §1
[4] = Growth inhibition of human RXF631L cells after 48 hrs by sulforhodamine B assay; format: functional; settings: RXF 631, 48 h; method in brief: as §1
DMS-114 = assay: Growth inhibition of human DMS114 cells after 48 hrs by sulforhodamine B assay; format: functional; settings: DMS-114, 48 h; method in brief: as §1
SF-295 = assay: Growth inhibition of human SF295 cells after 48 hrs by sulforhodamine B assay; format: functional; settings: SF-295, 48 h; method in brief: as §1
MCF7 = assay: Growth inhibition of human MCF7 cells after 48 hrs by sulforhodamine B assay; format: functional; settings: MCF7, 48 h; method in brief: as §1
DU-145 = assay: Growth inhibition of human DU145 cells after 48 hrs by sulforhodamine B assay; format: functional; settings: DU-145, 48 h, read-out: pGI50 (converted); method in brief: as §1
SF-268 = assay: Growth inhibition of human SF268 cells after 48 hrs by sulforhodamine B assay; format: functional; settings: SF-268, 48 h; method in brief: as §1
U-251 = assay: Growth inhibition of human U251 cells after 48 hrs by sulforhodamine B assay; format: functional; settings: U-251, 48 h; method in brief: as §1
St-4 = assay: Growth inhibition of human St-4 cells after 48 hrs by sulforhodamine B assay; format: functional; settings: St-4, 48 h; method in brief: as §1
OVCAR-4 = assay: Growth inhibition of human OVCAR4 cells after 48 hrs by sulforhodamine B assay; format: functional; settings: OVCAR-4, 48 h; method in brief: as §1
SNB-78 = assay: Growth inhibition of human SNB78 cells after 48 hrs by sulforhodamine B assay; format: functional; settings: SNB-78, 48 h; method in brief: as §1
[5] = Growth inhibition of human HBC4 cells after 48 hrs by sulforhodamine B assay; format: functional; settings: HBC4, 48 h; method in brief: as §1
MKN-28 = assay: Growth inhibition of human MKN28 cells after 48 hrs by sulforhodamine B assay; format: functional; settings: MKN-28, 48 h; method in brief: as §1
NCI-H23 = assay: Growth inhibition of human NCI-H23 cells after 48 hrs by sulforhodamine B assay; format: functional; settings: NCI-H23, 48 h; method in brief: as §1
PC-3 = assay: Growth inhibition of human PC3 cells after 48 hrs by sulforhodamine B assay; format: functional; settings: PC-3, 48 h; method in brief: as §1
[6] = Growth inhibition of human MKN1 cells after 48 hrs by sulforhodamine B assay; format: functional; settings: MKN-1, 48 h; method in brief: as §1
HT-29 = assay: Growth inhibition of human HT-29 cells after 48 hrs by sulforhodamine B assay; format: functional; settings: HT-29, 48 h; method in brief: as §1
A549 = assay: Growth inhibition of human A549 cells after 48 hrs by sulforhodamine B assay; format: functional; settings: A549, 48 h; method in brief: as §1
NCI-H226 = assay: Growth inhibition of human NCI-H226 cells after 48 hrs by sulforhodamine B assay; format: functional; settings: NCI-H226, 48 h; method in brief: as §1
OVCAR-8 = assay: Growth inhibition of human OVCAR8 cells after 48 hrs by sulforhodamine B assay; format: functional; settings: OVCAR-8, 48 h; method in brief: as §1
[7] = molecular target: ABC-type oligopeptide transporter ABCB9 (Homo sapiens) (UniProt Q9NP78); assay: Effect on human GFP-tagged TAPL-mediated cellular uptake expressed in CHO-K1 cells assessed as localization to lysosome at 10 uM after 5 hrs by confocal laser scanning microscopic analysis
NCI-H460 = assay: Growth inhibition of human NCI-H460 cells after 48 hrs by sulforhodamine B assay; format: functional; settings: NCI-H460, 48 h; method in brief: as §1
NCI-H522 = assay: Growth inhibition of human NCI-H522 cells after 48 hrs by sulforhodamine B assay; format: functional; settings: NCI-H522, 48 h; method in brief: as §1
SK-OV-3 = assay: Growth inhibition of human SKOV3 cells after 48 hrs by sulforhodamine B assay; format: functional; settings: SK-OV-3, 48 h; method in brief: as §1
MKN-7 = assay: Growth inhibition of human MKN7 cells after 48 hrs by sulforhodamine B assay; format: functional; settings: MKN-7, 48 h; method in brief: as §1
MKN-74 = assay: Growth inhibition of human MKN74 cells after 48 hrs by sulforhodamine B assay; format: functional; settings: MKN-74, 48 h; method in brief: as §1
LOX IMVI = assay: Growth inhibition of human LOXIMVI cells after 48 hrs by sulforhodamine B assay; format: functional; method in brief: as §1
HCT-15 = assay: Growth inhibition of human HCT15 cells after 48 hrs by sulforhodamine B assay; format: functional; settings: HCT-15, 48 h; method in brief: as §1
ACHN = assay: Growth inhibition of human ACHN cells after 48 hrs by sulforhodamine B assay; format: functional; method in brief: as §1
KM12 = assay: Growth inhibition of human KM12 cells after 48 hrs by sulforhodamine B assay; format: functional; settings: KM12, 48 h; method in brief: as §1
HCC 2998 = assay: Growth inhibition of human HCC2998 cells after 48 hrs by sulforhodamine B assay; format: functional; settings: HCC 2998, 48 h, read-out: pGI50 (converted); method in brief: as §1
[8] = Growth inhibition of human HBC5 cells after 48 hrs by sulforhodamine B assay; format: functional; settings: HBC5, 48 h; method in brief: as §1
SNB-75 = assay: Growth inhibition of human SNB75 cells after 48 hrs by sulforhodamine B assay; format: functional; settings: SNB-75, 48 h; method in brief: as §1
[9] = Growth inhibition of human BSY1 cells after 48 hrs by sulforhodamine B assay; format: functional; settings: BSY-1, 48 h; method in brief: as §1

## C[C@H]1C=C(CCCCCCCCCCCC[C@@H](O)[C@H]2CC[C@H]([C@H](O)CCCCCCCCCNS(=O)(=O)c3cccc4c(N(C)C)cccc34)O2)C(=O)O1
[1]
  Activity: Active
OVCAR-5
  GI50: > 100 µM
SF-539
  GI50: > 100 µM
DMS-273
  GI50: > 100 µM
[2]
  GI50: > 100 µM
HCT-116
  GI50: 8.91 µM
[3]
  Activity: Non-toxic
OVCAR-3
  GI50: > 100 µM
MKN-45
  GI50: > 100 µM
[4]
  GI50: > 100 µM
DMS-114
  GI50: 0.0234 µM
SF-295
  GI50: 0.513 µM
MCF7
  GI50: 6.03 µM
DU-145
  GI50: > 100 µM
SF-268
  GI50: > 100 µM
U-251
  GI50: > 100 µM
St-4
  GI50: > 100 µM
OVCAR-4
  GI50: > 100 µM
SNB-78
  GI50: > 100 µM
[5]
  GI50: > 100 µM
MKN-28
  GI50: 0.0692 µM
NCI-H23
  GI50: 3.47 µM
PC-3
  GI50: 81.3 µM
[6]
  GI50: > 100 µM
HT-29
  GI50: > 100 µM
A549
  GI50: > 100 µM
NCI-H226
  GI50: 29.5 µM
OVCAR-8
  GI50: > 100 µM
[7]
  Activity: inactive
NCI-H460
  GI50: > 100 µM
NCI-H522
  GI50: 4.9 µM
SK-OV-3
  GI50: > 100 µM
MKN-7
  GI50: 0.0398 µM
MKN-74
  GI50: 1.55 µM
LOX IMVI
  GI50: > 100 µM
HCT-15
  GI50: > 100 µM
ACHN
  GI50: > 100 µM
KM12
  GI50: > 100 µM
HCC 2998
  GI50: > 100 µM
[8]
  GI50: > 100 µM
SNB-75
  GI50: > 100 µM
[9]
  GI50: > 100 µM

## C[C@H]1C=C(CCCCCCCCCCCC[C@@H](O)[C@H]2CC[C@H]([C@H](O)CCCCCCCCCNc3ccc([N+](=O)[O-])c4nonc34)O2)C(=O)O1
OVCAR-5
  GI50: 38.9 µM
SF-539
  GI50: 33.9 µM
DMS-273
  GI50: 19.1 µM
[2]
  GI50: > 100 µM
HCT-116
  GI50: 15.8 µM
OVCAR-3
  GI50: 38.9 µM
MKN-45
  GI50: 43.7 µM
[4]
  GI50: 67.6 µM
DMS-114
  GI50: 0.01 µM
SF-295
  GI50: 7.24 µM
MCF7
  GI50: 16.2 µM
DU-145
  GI50: > 100 µM
SF-268
  GI50: 89.1 µM
U-251
  GI50: 75.9 µM
St-4
  GI50: 33.1 µM
OVCAR-4
  GI50: 60.3 µM
SNB-78
  GI50: 97.7 µM
[5]
  GI50: 64.6 µM
MKN-28
  GI50: 0.01 µM
NCI-H23
  GI50: 18.6 µM
PC-3
  GI50: 29.5 µM
[6]
  GI50: 21.4 µM
HT-29
  GI50: 69.2 µM
A549
  GI50: 26.3 µM
NCI-H226
  GI50: 22.9 µM
OVCAR-8
  GI50: 69.2 µM
NCI-H460
  GI50: 51.3 µM
NCI-H522
  GI50: 8.13 µM
SK-OV-3
  GI50: 81.3 µM
MKN-7
  GI50: 0.0525 µM
MKN-74
  GI50: 0.191 µM
LOX IMVI
  GI50: 10.7 µM
HCT-15
  GI50: 72.4 µM
ACHN
  GI50: 33.9 µM
KM12
  GI50: 36.3 µM
HCC 2998
  GI50: > 100 µM
[8]
  GI50: 21.9 µM
SNB-75
  GI50: 51.3 µM
[9]
  GI50: 33.1 µM
